According to ChEMBL document CHEMBL1153861, “Synthesis, optimization and structure-activity relationships of 3,5-disubstituted isoxazolines as new anti-tuberculosis agents” (2009):
Converted amounts (≈) assume the structure as drawn. The source made the active and inactive calls. The calls are words filed in the database; no cut-off is given here.

How the values were obtained:
[1] = test system: Mycobacterium tuberculosis; assay: Antitubercular activity against Mycobacterium tuberculosis H37Rv; assay type: functional
How it was run: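 Broth microdilution against M. tuberculosis H37Rv; MIC read by visual inspection of growth.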

Staphylococcus aureus = assay: Antimicrobial activity against Staphylococcus aureus; assay type: functional, organism-based
Streptococcus pneumoniae = assay: Antimicrobial activity against Streptococcus pneumoniae; assay type: functional, organism-based
Escherichia coli = assay: Antimicrobial activity against Escherichia coli; assay type: functional, organism-based

Structure (SMILES) | MIC [1] [µg/mL] | Activity (Staphylococcus aureus) | Activity (Streptococcus pneumoniae) | Activity (Escherichia coli)
CCOC(=O)C1=NOC(c2ccc(N3CCN(C(=O)Nc4ccccc4)CC3)cc2)C1 (stereo not drawn) | 6.25 (≈ 14.8 µM) | inactive | inactive | inactive
CCOC(=O)C1=NOC(c2ccc(N3CCN(Cc4ccc([N+](=O)[O-])cc4)CC3)cc2)C1 (stereo not drawn) | 0.8 (≈ 1.82 µM) | inactive | inactive | inactive
CCOC(=O)C1=NOC(c2ccc(N3CCN(C(=O)OCC(C)C)CC3)cc2)C1 (stereo not drawn) | 0.8 (≈ 1.98 µM) | inactive | inactive | inactive
CCCCOC(=O)N1CCN(c2ccc(C3CC(C(=O)OCC)=NO3)cc2)CC1 (stereo not drawn) | 0.8 (≈ 1.98 µM) | inactive | inactive | inactive
C=CCN1CCN(c2ccc(C3CC(C(=O)OCC)=NO3)cc2)CC1 (stereo not drawn) | 6.25 (≈ 18.2 µM) | inactive | inactive | inactive
[N-]=[N+]=NCC1=NOC(c2ccc(N3CCN(Cc4ccccc4)CC3)cc2)C1 (stereo not drawn) | 50 (≈ 133 µM) | inactive | inactive | inactive
CCOC(=O)C1=NOC(c2ccc(-c3ccc(C=O)cc3)cc2)C1 (stereo not drawn) | 6.25 (≈ 19.3 µM) | inactive | inactive | inactive
C=CCOC(=O)N1CCN(c2ccc(C3CC(C(=O)OCC)=NO3)cc2)CC1 (stereo not drawn) | 0.8 (≈ 2.06 µM) | inactive | inactive | inactive
CCOC(=O)C1=NOC(c2ccc(N3CCCCC3)cc2)C1 (stereo not drawn) | 6.25 (≈ 20.7 µM) | inactive | inactive | inactive
CC(=O)NCC1=NOC(c2ccc(N3CCN(Cc4ccccc4)CC3)cc2)C1 (stereo not drawn) | > 200 | inactive | inactive | inactive
CC(C)COC(=O)N1CCN(c2ccc(C3CC(C(=O)O)=NO3)cc2)CC1 (stereo not drawn) | > 200 | inactive | inactive | inactive
CCCCCCNC(=O)N1CCN(c2ccc(C3CC(C(=O)O)=NO3)cc2)CC1 (stereo not drawn) | > 200 | inactive | inactive | inactive
CCOC(=O)C1=NOC(c2ccc(-c3ccc(OC)c(F)c3)cc2)C1 (stereo not drawn) | 3.12 (≈ 9.1 µM) | inactive | inactive | inactive
CCCCCCNC(=O)N1CCN(c2ccc(C3CC(C(=O)OCC)=NO3)cc2)CC1 (stereo not drawn) | 0.4 (≈ 0.929 µM) | inactive | inactive | inactive
CCOC(=O)C1=NOC(c2ccc(N3CCN(C(=O)NC(C)C)CC3)cc2)C1 (stereo not drawn) | 12.5 (≈ 32.2 µM) | inactive | inactive | inactive
CCOC(=O)C1=NOC(c2ccc(N3CCNCC3)cc2)C1 (stereo not drawn) | 50 (≈ 165 µM) | inactive | inactive | inactive
CCOC(=O)C1=NOC(c2ccc(N3CCN(C(=O)OC(C)(C)C)CC3)cc2)C1 (stereo not drawn) | 0.8 (≈ 1.98 µM) | inactive | inactive | inactive
O=C(O)C1=NOC(c2ccc(N3CCN(Cc4ccccc4)CC3)cc2)C1 (stereo not drawn) [listing 1 of 2 here] |  | inactive | inactive | inactive
NNC(=O)C1=NOC(c2ccc(N3CCN(Cc4ccccc4)CC3)cc2)C1 (stereo not drawn) | 50 (≈ 132 µM) | inactive | inactive | inactive
CCOC(=O)C1=NOC(c2ccc(-c3noc(-c4ccccc4)n3)cc2)C1 (stereo not drawn) | 3.12 (≈ 8.6 µM) | inactive | inactive | inactive
CC(=O)NCC1=NOC(c2ccc(N3CCOCC3)cc2)C1 (stereo not drawn) | > 200 | inactive | inactive | inactive
O=C(O)C1=NOC(c2ccc(N3CCN(Cc4ccccc4)CC3)cc2)C1 (stereo not drawn) [listing 2 of 2 here] | > 200 |  |  | 
CCOC(=O)C1=NOC(c2ccc(N3CCOCC3)cc2)C1 (stereo not drawn) | > 200 | inactive | inactive | inactive

Structure (SMILES) | MIC [1] [µg/mL] | Activity (Staphylococcus aureus) | Activity (Streptococcus pneumoniae) | Activity (Escherichia coli)
CCCNC(=O)N1CCN(c2ccc(C3CC(C(=O)OCC)=NO3)cc2)CC1 (stereo not drawn) | 25 (≈ 64.4 µM) | inactive | inactive | inactive
CCOC(=O)C1=NOC(c2ccc(N3CCN(Cc4ccccc4)CC3)cc2)C1 (stereo not drawn) | 1.56 (≈ 3.96 µM) | inactive | inactive | inactive
CCOC(=O)C1=NOC(c2ccc(N3CCN(C(=O)OCC)CC3)cc2)C1 (stereo not drawn) | 1.56 (≈ 4.16 µM) | inactive | inactive | inactive
COC(=O)C1=NOC(c2ccc(N3CCN(Cc4ccccc4)CC3)cc2)C1 (stereo not drawn) | 1.56 (≈ 4.11 µM) | inactive | inactive | inactive
O=C([O-])C1=NOC(c2ccc(N3CCN(Cc4ccccc4)CC3)cc2)C1.[Li+] (stereo not drawn) | 100 |  |  | 
CCOC(=O)C1=NOC(c2ccc(N3CCN(CC4CC4)CC3)cc2)C1 (stereo not drawn) | 12.5 (≈ 35 µM) | inactive | inactive | inactive
NCC1=NOC(c2ccc(N3CCOCC3)cc2)C1 (stereo not drawn) | > 200 | inactive | inactive | inactive
NC(=O)C1=NOC(c2ccc(N3CCN(Cc4ccccc4)CC3)cc2)C1 (stereo not drawn) | 200 (≈ 549 µM) | inactive | inactive | inactive
CCOC(=O)C1=NOC(c2ccc(-c3ccco3)cc2)C1 (stereo not drawn) | 3.25 (≈ 11.4 µM) | inactive | inactive | inactive
CCOC(=O)C1=NOC(c2ccc(N3CCN(C(=O)NCCc4ccccc4)CC3)cc2)C1 (stereo not drawn) | 0.8 (≈ 1.78 µM) | inactive | inactive | inactive
Cc1nnc(C2=NOC(c3ccc(N4CCN(Cc5ccccc5)CC4)cc3)C2)o1 (stereo not drawn) | 200 (≈ 496 µM) | inactive | inactive | inactive
CCCNC(=O)C1=NOC(c2ccc(N3CCN(Cc4ccccc4)CC3)cc2)C1 (stereo not drawn) | 200 (≈ 492 µM) | inactive | inactive | inactive
O=C(O)C1=NOC(c2ccc(N3CCN(C(=O)NCCc4ccccc4)CC3)cc2)C1 (stereo not drawn) | > 200 | inactive | inactive | inactive
[N-]=[N+]=NCC1=NOC(c2ccc(N3CCOCC3)cc2)C1 (stereo not drawn) | 200 (≈ 696 µM) | inactive | inactive | inactive
CCOC(=O)C1=NOC(c2ccc(-c3ncon3)cc2)C1 (stereo not drawn) | 50 (≈ 174 µM) | inactive | inactive | inactive
CCOC(=O)C1=NOC(c2ccc(-c3ccccc3)cc2)C1 (stereo not drawn) | 100 (≈ 339 µM) | inactive | inactive | inactive
NCC1=NOC(c2ccc(N3CCN(Cc4ccccc4)CC3)cc2)C1 (stereo not drawn) | 200 (≈ 571 µM) | inactive | inactive | inactive
CCOC(=O)C1=NOC(c2ccc(N3CCN(C(=O)OC)CC3)cc2)C1 (stereo not drawn) | 1.56 (≈ 4.32 µM) | inactive | inactive | inactive
CCCCOC(=O)N1CCN(c2ccc(C3CC(C(=O)O)=NO3)cc2)CC1 (stereo not drawn) | > 200 | inactive | inactive | inactive
CCOC(=O)C1=NOC(c2ccc(N3CCC(Oc4ccc(OC(F)(F)F)cc4)CC3)cc2)C1 (stereo not drawn) | 25 (≈ 52.3 µM) | inactive | inactive | inactive
OCC1=NOC(c2ccc(N3CCOCC3)cc2)C1 (stereo not drawn) | > 200 | inactive | inactive | inactive
OCC1=NOC(c2ccc(N3CCN(Cc4ccccc4)CC3)cc2)C1 (stereo not drawn) | 200 (≈ 569 µM) | inactive | inactive | inactive
